Measurements taken from ChEMBL document CHEMBL5715960, “Epigenetic Co-Deregulation of EZH2/TET1 is a Senescence-Countering, Actionable Vulnerability in Triple-Negative Breast Cancer” (Theranostics, 2019).
Activity calls are given as the source filed them. No cut-off for these calls is given here.

How the values were obtained:
MDA-MB-231 [1] = assay: Cytotoxicity against human MDA-MB-231 cells upto 0.5 ug/ml; assay type: functional, cell-based; conditions: dose <= 0.5 µg/ml
MDA-MB-436 [2] = assay: Cytotoxicity against human MDA-MB-436 cells upto 0.5 ug/ml; assay type: functional, cell-based; conditions: dose <= 0.5 µg/ml
MDA-MB-231 [3] = assay: Antiproliferative activity against human MDA-MB-231 cells assessed as increase in global H3K9me3 expression level by immunoblot analysis; assay type: functional, cell-based
In short: (§1)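 Cells exposed to GSK343 at 2 µM (standard level unless stated otherwise), lysed and immunoblotted; α-tubulin and total H3 as loading controls.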

MDA-MB-436 [4] = assay: Antiproliferative activity against human MDA-MB-436 cells assessed as increase in global H3K9me3 expression level by immunoblot analysis; assay type: functional, cell-based; in short: as §1
BT-474 = assay: Antiproliferative activity against human BT-474 cells assessed as increase in global H3K9me3 expression level by immunoblot analysis; assay type: toxicity, cell-based; in short: as §1
MCF7 = assay: Antiproliferative activity against human MCF7 cells assessed as increase in global H3K9me3 expression level by immunoblot analysis; assay type: toxicity, cell-based; in short: as §1

Structure (SMILES)	Activity (MDA-MB-231 [1])	Activity (MDA-MB-436 [2])	Activity (MDA-MB-231 [3])	Activity (MDA-MB-436 [4])	Activity (BT-474)	Activity (MCF7)
COc1cccc2c1C(=O)c1c(O)c3c(c(O)c1C2=O)C[C@@](O)(C(=O)CO)C[C@@H]3O[C@H]1C[C@H](N)[C@H](O)[C@H](C)O1	inactive	inactive	–	–	–	–
Nc1nccc2c1ncn2[C@@H]1C=C(CO)[C@@H](O)[C@H]1O	–	–	Active	inactive	Non-Toxic	Non-Toxic
